Hits are enriched below; roughly 3.9% of the tested compounds scored in any of these assays.
CHO parental Ca = counter-screen: ATP calcium response change in parental CHO cells | inhibition, % at 5.6 µM | AID 463079 | parental CHO-K1, ATP-induced calcium, Fluo-8 fluorescence | 330,000 compounds, 0.63% hits;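 active = inhibition above that plate's mean sample inhibition plus 3 SD, cut at about 26% in these data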
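Test system: parental CHO cells; detection: calcium-sensitive Fluo-8 fluorescence; evaluation: percent inhibition of calcium signal; also added: ATP as calcium-mobilizing challenge; repeats: one well per compound; control set: ATP-challenged DMSO wells low, unchallenged DMSO wells high; compound: single nominal dose of 5.6 µM per compound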
TAAR1 agonist = human TAAR1 agonism; Q96RJ0; CHO RD-HGA16 TAAR1, Fluo-8 calcium fluorescence; vehicle wells 0%, saturating PEA agonist 100%; activation, % at 3 µM; 360,000 compounds, 0.99% hits; AID 624467;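 active = activation above the mean activation of all test compounds in the run plus 3 SD, cut at about 38% in these data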
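Test system: RD-HGA16 (CHO) cells co-expressing Gα16 and hTAAR1; dosing: one-point dosing at 3 µM (nominal); timing: 17-24 h seeding, 75 min 37 °C dye, 30 min RT; signal: kinetic Fluo-8 calcium fluorescence; read-out basis: % activation relative to PEA EC100 response; controls: DMSO and PEA EC100; replicates: n 1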
OX1R antag-1 = blocks the human orexin 1 receptor; O43613; OX1R-expressing cells, FRET antagonist read-out; inhibition, % at 6.6 µM; 330,000 compounds, 1.8% hits; in the data active = inhibition mostly above about 38%, no sharp cut-off; inactive = mostly below about 40%
Target sequence (O43613 whole entry, looked up): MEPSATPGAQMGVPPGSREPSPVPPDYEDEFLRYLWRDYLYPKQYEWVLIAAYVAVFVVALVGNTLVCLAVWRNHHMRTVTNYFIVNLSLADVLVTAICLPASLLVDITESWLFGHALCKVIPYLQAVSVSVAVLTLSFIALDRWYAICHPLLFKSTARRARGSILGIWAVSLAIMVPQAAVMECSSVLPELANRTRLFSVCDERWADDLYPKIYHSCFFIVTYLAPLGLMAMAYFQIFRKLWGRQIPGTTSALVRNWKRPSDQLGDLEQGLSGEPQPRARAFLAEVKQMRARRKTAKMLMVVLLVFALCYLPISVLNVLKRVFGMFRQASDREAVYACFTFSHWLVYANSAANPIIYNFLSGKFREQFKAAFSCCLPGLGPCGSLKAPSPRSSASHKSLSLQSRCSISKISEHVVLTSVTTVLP
OX1R antag-2 = blocks the human orexin 1 receptor; inhibition, % at 5 µM; 330,000 compounds, 0.43% hits; AID 434989; CHO/OX1R cells, Fluo-8 calcium fluorescence, orexin A; O43613;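 active = inhibition above its plate's threshold, mean inhibition of all tested compounds on the plate plus 3 SD, cut at about 37% in these data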
TAAR1 antag = antagonists of human TAAR1; Q96RJ0; CHO RD-HGA16 TAAR1, Fluo-8 calcium fluorescence, antagonist; inhibition, % at 3 µM; 360,000 compounds, 1.5% hits;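 active = inhibition above a per-plate cutoff, the mean inhibition of test compounds on that plate plus 3 SD, cut at about 49% in these data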
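Test system – hTAAR1-expressing CHO RD-HGA16 cells, Gα16-coupled · Also added – β-PEA at EC80 concentration, post-compound challenge · Compound – 3 µM, single point · Incubation – dye loading 75 min at 37 °C, then 30 min room temperature · Measured by – Fluo-8 intracellular calcium dye fluorescence, real-time kinetic reads · Benchmarks – vehicle and agonist controls · Replicates – singlicate, one well per test compound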
A number is an active result; i = inactive; nt = not tested or not shown.

SMILES	CHO parental Ca	TAAR1 agonist	OX1R antag-1	OX1R antag-2	TAAR1 antag
Cc1ccccc1Nc1nnc(SCc2cc(=O)n3ccsc3n2)s1	i	i	i	i	i
O=C(NC1CCCCC1)c1cccc2c1C(=O)c1ccc(N3CCCC3)cc1S2(=O)=O	i	i	i	i	59
O=C(NCc1ccccc1)c1[nH]c(C(F)(F)F)nc1-c1ccccc1	nt	i	nt	nt	i
CC(=O)c1ccc(N2CCN(C(=S)Nc3ccc(Oc4ccccc4)cc3)CC2)cc1	45	i	i	52	i
CC(C)(C)S(=O)N1Cc2cc(C(=O)N[C@@H]3CCN(Cc4ccccc4)C3)nc(-c3cccc(-c4cc5ccccc5o4)c3)c2[C@@H]1CCO (some centres undefined)	nt	i	nt	nt	59
CC(C)CNC(=S)N1CCN(c2nc(-c3ccc(Cl)cc3)cs2)CC1	39	i	i	i	i
COc1cccc(CNCC(=O)NC(=O)NC2CCCC2)c1	i	i	i	i	i
C=CCN1[C@H](C)[C@H](c2ccccc2)Oc2cc(Br)ccc2S1(=O)=O	nt	i	nt	nt	i
COc1ccc(C(C(=O)NCc2ccccc2)N(Cc2ccco2)C(=O)c2snc(C(N)=O)c2N)cc1OC (centres undefined)	i	i	i	i	57
S=C1SCN(Cc2ccccc2)CN1Cc1ccccc1	nt	i	nt	nt	i
CC(=O)Nc1cccc(NC(=O)CSc2nnc3ccc(-c4ccncc4)nn23)c1	i	i	67	i	i
CCOc1cc(CNc2ccc3[nH]c(=O)[nH]c3c2)ccc1OCC(=O)NC(C)(C)C	i	i	i	i	i
O=C(Cc1n[nH]c(=O)[nH]c1=O)N/N=C/c1cccc(Cl)c1	i	i	i	i	i
CCC(Sc1nc(N)c(NC(=O)c2ccc(Br)o2)c(=O)[nH]1)C(=O)O (centres undefined)	i	i	i	i	i
Cc1ccc(NS(=O)(=O)c2ccc(C(=O)NCc3cccnc3)cc2)cc1	i	i	i	i	i
O=C(Nc1cccc([N+](=O)[O-])c1)OCc1ccc2c(c1)OCO2	nt	i	nt	nt	i
Cc1ccc(Nc2nc(NCc3ccccc3)nc3ccsc23)c(C)c1	nt	i	nt	nt	88
C[C@H]1COC(=O)[C@H](Cc2ccc(F)cc2)C/C=C\C[C@@H](CC(=O)N(CCO)Cc2ccccc2)C(=O)N1	i	i	i	i	i
CCCN(CC(=O)Nc1ccccc1C)C(=O)/C=C/c1ccc(OC)c(OC)c1	nt	i	nt	nt	i
CC1CCN(c2ccc3c(c2)S(=O)(=O)c2cccc(C(=O)NC4CCCCC4)c2C3=O)CC1	i	41	i	i	71
O=C1N2CCSC2=NC1(Nc1nccs1)C(F)(F)F (centres undefined)	i	i	48	i	i
CCOC(=O)c1c(N)nn(C(C)=O)c1-c1ccccc1	i	i	i	i	i
CC1(C(=O)Nc2ccc3c(c2)OCCO3)CN(S(C)(=O)=O)CC(=O)N1CCc1c[nH]c2ccccc12 (centres undefined)	nt	i	nt	nt	i
Cn1c(Sc2ccc(C(=O)O)cc2[N+](=O)[O-])nnc1-c1ccccc1	i	i	57	i	i
O=C(Nc1nnc(C2=COCCO2)o1)c1ccc([N+](=O)[O-])cc1	i	i	52	i	i
SMILES	CHO parental Ca	TAAR1 agonist	OX1R antag-1	OX1R antag-2	TAAR1 antag
NC(=O)c1ccc(NC(=O)c2ccc(COc3ccccc3Br)cc2)cc1	nt	i	nt	nt	i
C=CCC[C@H](Cc1ccc(F)cc1)C(=O)OC[C@@H](Cc1c[nH]c2ccccc12)NC(=O)[C@@H](CC=C)CC(=O)N(CCO)Cc1ccccc1	i	i	i	i	51
COc1ccc(C(C(=O)NCc2ccccc2)N(Cc2ccco2)C(=O)c2snc(C(N)=O)c2N)cc1 (centres undefined)	i	i	i	i	64
CCOC(=O)NC1c2ccccc2Oc2ccccc21	70	i	i	i	i
CC1CCN(S(=O)(=O)c2ccc([N+](=O)[O-])cc2)CC1	i	i	i	i	i
COc1ccc(C(N)c2csc(Nc3cc(Oc4ccccc4)ncn3)n2)cc1 (centres undefined)	nt	38	nt	nt	i
Cc1nc(C)c(-c2ccc(SCC(=O)Nc3ccc(C)c(Cl)c3)nn2)s1	i	i	i	i	i
CCc1oc2ccccc2c1C(=O)c1cc(Br)c(O)c(Br)c1	i	i	76	i	i
O=C(O)c1ccccc1Nc1ccc([N+](=O)[O-])c2nonc12	i	nt	34	i	nt
CCOC(=O)c1c(-c2ccccc2)oc2ccc(OC(C)=O)cc12	i	i	64	i	i
Cc1ccc(-c2csc(NCCn3c(-c4ccncc4)nc4ccccc43)n2)cc1	i	i	60	i	i
Cc1cc(C(N)=O)nn1-c1c(Cl)cc(Cl)cc1Cl	i	i	i	i	i
Cc1ccc(N(C)S(=O)(=O)c2ccc3c(c2)CC(C)N3C(=O)C2CC2)cc1 (centres undefined)	i	i	i	i	49.3
Cc1nc(N2CCN(Cc3ccc4c(c3)OCO4)CC2)c2cc(-c3ccccc3)sc2n1	i	i	i	i	i
O=C(CSc1nc2ccccc2c(=O)n1NC(=O)Cc1ccccc1)NCc1ccccc1Cl	i	i	52.6	i	i
CCc1cccc(CC)c1N1C(=O)C2=C(SCCCS2)C1=O	nt	40	nt	nt	i
O=C(O)c1ccc(N/N=C/c2ccc(OC(=O)c3ccccc3Cl)cc2)cc1	i	i	i	i	58
CCOCC(=O)Nc1c(C(=O)N2CCN(c3ncccn3)CC2)oc2ccccc12	i	i	i	i	i
Cc1ccc(C)c(-c2cc(C(=O)NNC(=S)NCC(C)C)c3ccccc3n2)c1	i	i	i	i	50
CSCCC(C(=O)NCc1ccccc1)n1c(C2CCN(C(C)=O)CC2)nc2ccccc21 (centres undefined)	nt	i	nt	nt	i
COc1ccc(C)cc1NCc1cc(=O)oc2cc(-c3ccccc3)c(O)cc12	i	i	i	i	i
COc1cccc(-c2nc(CS(=O)(=O)CC(=O)Nc3cccc(C(C)=O)c3)c(C)o2)c1	i	i	47.9	i	i
C#CC(CO)N(CCN(Cc1ccccc1)C(C#C)CO)Cc1ccccc1 (centres undefined)	i	i	i	i	i
O=[N+]([O-])c1cc(Cl)cc(/C=N/NC(=S)Nc2ccc(S(=O)(=O)N3CCOCC3)cc2)c1O	i	i	75	i	i
COc1ccccc1C(=O)Nc1sc2c(c1C#N)CCC2	i	nt	i	i	nt
CC(C)C1=CC2C3C(=O)N(c4ccccc4)C(=O)C3C1C(=O)C2(C)O (centres undefined)	nt	i	nt	nt	i
CNC(C)C#Cc1ccc2oc3cccc(OC)c3c(=O)c2c1 (centres undefined)	i	i	48	i	i
COc1ccc(NC(=O)c2cc(-c3ccccc3)on2)cc1OC	i	i	i	i	i
Cc1cc(C)n2nc(CNS(=O)(=O)c3ccc([N+](=O)[O-])cc3)nc2n1	i	i	51	i	i

Screening data deposited in PubChem BioAssay by The Scripps Research Institute Molecular Screening Center.
